pEC50, pIC50: −log10 of the molar value.
Assays:
[1] = Therapeutic index, ratio of CC50 for human MT4 cells to EC50 for HIV1 3B infected in human MT4 cells; assay type: cell-based; conditions: HIV1 3B infected MT4 cells, read-out: Ratio CC50/EC50
Method in brief: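 Computed as CC50/EC50, both from parallel MTT assays in MT-4 cells, with and without infection by 100–300 CCID50 HIV-1 IIIB, using 5-fold serial compound dilutions.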

[2] = Cytotoxicity against human MT4 cells assessed as cell viability by MTT assay; assay type: cell-based
Method in brief: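 Uninfected MT-4 cells run in parallel with the antiviral assay, exposed to 5-fold serial dilutions of compound. Viability read by MTT; CC50 is the concentration reducing viability by 50%.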

[3] = biological target: T1, Human immunodeficiency virus type 1 integrase (Human immunodeficiency virus 1, UniProt Q7ZJM1); assay: Inhibition of HIV1 recombinant wild type integrase 3'-processing activity by gel-based assays
T1 sequence (Q7ZJM1 whole entry): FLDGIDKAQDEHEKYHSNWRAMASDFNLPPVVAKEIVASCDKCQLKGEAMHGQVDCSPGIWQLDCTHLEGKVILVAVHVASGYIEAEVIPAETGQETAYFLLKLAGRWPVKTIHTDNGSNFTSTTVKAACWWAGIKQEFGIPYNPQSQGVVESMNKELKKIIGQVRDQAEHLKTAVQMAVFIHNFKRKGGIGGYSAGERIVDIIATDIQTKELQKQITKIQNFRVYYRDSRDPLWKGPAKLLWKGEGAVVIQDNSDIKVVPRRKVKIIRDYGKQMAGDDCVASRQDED

[4] = biological target: T1, Human immunodeficiency virus type 1 integrase; assay: Inhibition of HIV1 recombinant wild type integrase strand transfer activity by gel-based assay
[5] = Retention time of the compound by HPLC; assay type: physicochemical
[6] = test system: Human immunodeficiency virus 1; assay: Antiviral activity against wild-type HIV1 3B infected in human MT4 cells assessed as inhibition of viral cytopathic effect by MTT assay; assay type: functional, organism-based; conditions: Human immunodeficiency virus 1, 3B
Method in brief: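 MT-4 cells infected with 100–300 CCID50 of titrated HIV-1 IIIB stock in the presence of 5-fold serial dilutions of compound (DMSO stocks, diluted in DMSO). Protection against virus-induced cytopathic effect read by MTT; EC50 taken as the concentration giving 50% protection.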

SMILES | selectivity ratio [1] | CC50 [2] [µM] | pIC50 [3] | pIC50 [4] | Retention_time [5] [min] | pEC50 [6]
O=C(NCc1ccc(F)cc1)c1nc(-c2ccc(F)cc2)[nH]c(=O)c1O | 26 | 44 | 4.92 | 6.22 | 4.075 | 5.76
O=C(NCc1ccc(Cl)cc1)c1nc(-c2ccc(F)cc2)[nH]c(=O)c1O | 5 | 44 | 5.05 | 6.10 | 5.03 | 5.09
O=C(NCc1ccc(Br)cc1)c1nc(-c2ccc(F)cc2)[nH]c(=O)c1O | 4 | 47.5 | 4.96 | 6.30 | 5.373 | 4.96
O=C(NCc1ccc(F)c(F)c1)c1nc(-c2ccc(F)cc2)[nH]c(=O)c1O | 6 | 31 | 4.77 | 6.00 | 4.39 | 5.29
Cc1ccc(CNC(=O)c2nc(-c3ccc(F)cc3)[nH]c(=O)c2O)cc1C | 12 | 33.5 | 4.80 | 6.30 | 6.437 | 5.57
COc1ccc(CNC(=O)c2nc(-c3ccc(F)cc3)[nH]c(=O)c2O)cc1 | 6 | 44 | 4.80 | 5.70 | 4.134 | 5.12
O=C(NCCc1ccc(F)cc1)c1nc(-c2ccc(F)cc2)[nH]c(=O)c1O |  | 30 | 4.77 | 5.40 | 4.748 | < 4.52
O=C(NCc1cccc(Cl)c1)c1nc(-c2ccc(F)cc2)[nH]c(=O)c1O | 18 | 35 | 4.70 | 5.85 | 5.251 | 5.72
O=C(NCc1ccc(O)cc1)c1nc(-c2ccc(F)cc2)[nH]c(=O)c1O | 7 | 49 | < 4.70 | 5.22 | 2.846 | 5.17
O=C(NCc1cccc(F)c1)c1nc(-c2ccc(F)cc2)[nH]c(=O)c1O | 7 | 49.5 | 4.70 | 5.52 | 4.349 | 5.13
O=C(NCc1ccccc1F)c1nc(-c2ccc(F)cc2)[nH]c(=O)c1O | 4 | 28.5 | 4.70 | 5.15 | 2.395 | 5.11
O=C(NCc1cccc(Cl)c1F)c1nc(-c2ccc(F)cc2)[nH]c(=O)c1O | 18 | 48 | 4.89 | 5.85 | 2.309 | 5.58
O=C(NCc1ccc(F)c(Cl)c1)c1nc(-c2ccc(F)cc2)[nH]c(=O)c1O | 35 | 45.5 | 5.22 | 5.40 | 3.56 | 5.89
O=C(NCc1cc(F)c(F)c(F)c1)c1nc(-c2ccc(F)cc2)[nH]c(=O)c1O | 7 | 34.5 | 4.85 | 5.10 | 3.549 | 5.33
O=C(NCc1ccc(F)cc1)c1nc(-c2ccccc2)[nH]c(=O)c1O |  |  | 4.77 | 6.00 | 2.378 | 
O=C(NCc1ccc(F)cc1)c1nc(Cc2ccc(F)cc2)[nH]c(=O)c1O |  |  | < 4.70 | 5.00 | 2.989 | 
O=C(NCc1ccc(F)cc1)c1nc(-c2ccc(Cl)cc2)[nH]c(=O)c1O |  |  | 5.30 | 5.70 | 2.306 | 
O=C(NCc1ccc(F)cc1)c1nc(-c2ccccc2F)[nH]c(=O)c1O |  |  | 4.80 | 5.70 | 2.949 | 
O=C(NCc1ccc(F)cc1)c1nc(-c2ccc(Br)cc2)[nH]c(=O)c1O |  |  | 5.52 | 6.00 | 2.385 | 
O=C(NCc1ccc(F)cc1)c1nc(-c2cccc(F)c2)[nH]c(=O)c1O |  |  | 5.30 | 6.00 | 2.379 | 
O=C(NCc1ccccc1)c1nc(-c2ccccc2)nc(O)c1O | 9 | 50.7 | < 4.70 | 5.10 | 2.288 | 5.25
